Screening results as filed in PubChem BioAssay.
STAT3 inh: STAT3 signaling inhibition; AID 862; inhibition, % at 5.5 µM; U3A cells, IL-6 STAT3-luciferase reporter, luminescence; host cell line lacks STAT1; 190,000 compounds, 0.89% hits;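 active means inhibition above the mean inhibition across all screened compounds plus 3 SD, cut at about 44% in these data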;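 further: 0% = DMSO only wells and 100% = 100 µM nifuroxazide control wells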
STAT1 activator: increases IFN-gamma driven STAT1 reporter signal; NIH 3T3 STAT1-luciferase reporter, luminescence; 100% = IFN-gamma alone, no compound; activation (% of control), % at 5.5 µM; 200,000 compounds, 2.6% hits;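 active means activation above the screen-wide mean activation plus 3 SD, cut at about 130% in these data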;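 further: raw ratio to IFN-gamma control signal so 100% means no change and 0% no light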
STAT1 blocker: inhibitors of IFN-gamma induced STAT1 signaling. inhibition, % at 5.5 µM. NIH 3T3 STAT1-luciferase reporter, luminescence. 200,000 compounds, 0.35% hits. AID 920;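 active means inhibition above a set limit, the mean inhibition across all tested compounds plus 3 SD, cut at about 34% in these data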;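 further: 0% = IFN-gamma with DMSO and 100% = IFN-gamma with 300 µM nifuroxazide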
NF-kB neuron act: compounds increasing NF-kB expression in human neuronal cells; 190,000 compounds, 1.6% hits; fold change at 12.5 µM; AID 1239; NF-kB reporter expression; active compounds read high; in the data active means fold change above about 3.3
APP 5'UTR act: APP 5'UTR luciferase reporter activation; SH-SY5Y APP 5'UTR luciferase reporter, luminescence; zero percent = DMSO vehicle wells; activation, % at 2 µM; 190,000 compounds, 1% hits; AID 1276;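 active means activation above a set limit, based on mean plus 3 SD of controls, cut at about 140% in these data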
STAT3 activator: STAT3 signaling activation. U3A cells, IL-6 STAT3-luciferase reporter, luminescence; 100% = signal with IL-6 EC80 alone. activation (% of control), % at 5.6 µM. 190,000 compounds, 0.91% hits;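 active means activation above the screen-wide mean of compound activation plus 3 SD, cut at about 130% in these data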;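 further: 0% = background luminescence of wells with medium and substrate only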
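Material: human U3A cells carrying STAT3-luciferase construct. Measured by: reporter luminescence signal. Timing: compound 1 h, then IL-6 6 h at 37 °C.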
Starred values were filed as active, the others as inactive; · = no result given. The list is not random: actives were taken first. Their share in the collection is about 4.9%.

SMILES	STAT3 inh	STAT1 activator	STAT1 blocker	NF-kB neuron act	APP 5'UTR act	STAT3 activator
N/C(=N\OC(=O)CN1C(=O)c2ccccc2C1=O)c1ccc(Br)cc1	4	112	-16	1.4	14	101
CC(=O)c1c(C)nc2cc(Cl)ccc2c1N	7	116	-18	1	11	96
CC1(C(=O)Oc2ccccc2)Cc2ccccc2C(=O)O1 (configuration not stated)	6	97	4	1.1	18	103
COc1ccc(C(=O)/C=C/Nc2cc(C)on2)cc1	19	139*	-42	4.3*	-37	90
COc1ccc(CCNC(=O)c2[nH]c(C)c(C(C)=O)c2C)cc1OC	11	99	1	1.1	-1	93
Cc1cccc2nc(CSc3ccc(Cl)cc3)cn12	16	132*	-34	·	102	91
Cc1cccc(C2NC(=O)c3c(sc(C)c3C)N2)c1O (configuration not stated)	-14	109	-10	1	4	117
CCCCS/C(N)=N/N=C/c1ccccc1O	-14	109	-13	2.8	·	112
O=C1c2ccccc2-c2nnc(-c3ccc(O)cc3)cc21	72*	56	48*	2.4	120	40
Cc1ccc(/C=N/NC(=O)c2ccoc2C)s1	-10	139*	-44	2.3	79	109
COc1cccc(C(=O)NCCSc2ccc(F)cc2)c1	-12	138*	-42	4.8*	47	112
O=C(NO)c1ccccc1O	14	98	2	1.2	12	90
COc1ccc(/C=N/Nc2ncccc2[N+](=O)[O-])c(OC)c1	74*	47	57*	7.9*	137*	41
COc1cccc(C(=O)NCCC2=CCCCC2)c1	12	122	-24	3.3	153*	96
Cc1nc(C(C)NC(=O)CCc2nnc(CCCc3ccccc3)o2)c(C)s1 (configuration not stated)	-3	149*	-52	3.2	38	108
CC(C)(C)c1nn2cnnc2n(/N=C/c2ccccc2)c1=O	1	102	-2	1.3	19	99
COc1ccc(OCCCSc2ncccn2)cc1	7	142*	-46	2	63	99
CS(=O)(=O)N1CCN(c2ccc(NC(=S)NC(=O)c3cccs3)cc2)CC1	10	100	-1	1.2	14	95
Fc1ccc(CSc2nnc(-c3cccs3)o2)cc1	4	118	-20	2.2	24	99
CCOC(=O)c1ccc(NC(=S)Nc2ccccn2)cc1	30	129*	-32	1.7	52	79
COCCNC(=O)c1ccc2ccccc2n1	1	100	0	1.3	3	106
CS(=O)(=O)Nc1ccc(C(=O)NCCSCc2c(F)cccc2Cl)cc1	4	98	0	1	-13	101
Cc1ccc(-c2nc3ccccc3[nH]2)s1	27	123	-25	5.5*	114	82
CCOc1ccc2nc(SCc3ccccc3C#N)sc2c1	6	134*	-38	2.9	116	104
C=CCn1c(SCc2c(C)noc2C)nc2ccccc2c1=O	1	102	-3	3.4*	-95	103
SMILES	STAT3 inh	STAT1 activator	STAT1 blocker	NF-kB neuron act	APP 5'UTR act	STAT3 activator
O=C(O)C(Cc1c[nH]c2ccccc12)N1CCS(=O)(=O)CC1 (configuration not stated)	-9	85	14	1	14	118
Cc1ccccc1NC(=O)C1Cc2ccccc2C(=O)O1 (configuration not stated)	23	108	-9	3.3*	-1	84
O=c1cnnc(Nc2ccc(F)cc2)[nH]1	12	103	-5	1.3	4	99
CCCCOC(=O)Nc1ccc(C(=O)OC)cc1	9	125	-27	1.9	59	94
c1ccc(-c2csc(-c3ccncc3)n2)cc1	10	133*	-38	1.4	7	94
CC(=O)c1cccc(NC(=O)N2C3CCC2CC(NC(=O)C2CC2)C3)c1 (configuration not stated)	4	104	-6	1.2	-4	101
Cc1cc(C)cc(N2C(=O)CSC2c2ccccn2)c1 (configuration not stated)	1	106	-8	1	0	104
O=c1[nH]c(C2CCN(S(=O)(=O)c3ccccc3)CC2)nc2c1nnn2Cc1ccccc1	12	98	1	·	-16	94
O=C(CNc1ccc(Br)cc1)NNC1=NCCC1	0	101	-1	1.2	6	108
O=C1NC(Cc2c[nH]c3ccccc23)C(=O)N1Cc1ccc(CN2C(=O)NC(Cc3c[nH]c4ccccc34)C2=O)cc1 (configuration not stated)	-11	90	9	0.54	14	114
Cc1ccc(Cn2ccc(-c3cnc(-c4ccccc4)s3)n2)cc1	32	126	-29	2.2	31	77
Cc1ccc(NC2=CC(=O)C(=O)c3ccccc32)cc1	-2	120	-22	2	30	105
Cc1ccc(N=Cc2cc(Br)cc(Cl)c2O)cc1	-2	104	-7	1.5	-9	105
Cc1ccc2nc(SC(C)C(=O)N3CCOCC3)[nH]c2c1 (configuration not stated)	-12	146*	-52	2.2	56	115
Cc1cc(C)cc(NC(=O)c2ccccc2CC[N+](=O)[O-])c1	-8	107	-8	1.1	9	109
O=c1c2c(nc3cc(-c4ccccc4)[nH]n13)CCC2	24	135*	-38	3.7*	103	83
Oc1ccc(-c2nnc(SCC3CCCCC3)o2)cc1	12	119	-21	4.9*	111	98
CC(C)C(=O)Nc1ccc(NC(=O)c2cccnc2)cn1	14	97	4	0.96	-8	91
O=S(=O)(NC1c2cccc3cccc(c23)C1N1CCNCC1)c1ccccc1 (configuration not stated)	1	104	-4	0.96	-17	105
CCc1ccc(NC(=O)c2cnn(-c3ccccc3)c2C2CCNCC2)cc1	6	107	-11	0.82	13	99
Cc1ccc(C2=NN(C(=S)Nc3ccccc3)C(c3ccco3)C2)cc1 (configuration not stated)	-19	134*	-37	2.8	89	122
CCCCC(=O)/C=C/n1c(=S)oc2ccccc21	-10	107	-8	0.93	-2	108
CCOc1ccc(-c2nnc(-c3ccncc3)o2)cc1	17	133*	-36	2.7	61	89
Nc1nc(SCc2ccc(F)cc2)ns1	0	112	-13	1.2	8	106
O=C(Nc1cccc2nsnc12)c1ccc2c(c1)OCCO2	3	132*	-35	1.9	73	100
